Laboratory results reported in ChEMBL document CHEMBL3856275, “Discovery of Second Generation Reversible Covalent DPP1 Inhibitors Leading to an Oxazepane Amidoacetonitrile Based Clinical Candidate (AZD7986)” (J Med Chem, 2016).
≈ marks a conversion by molar mass, not a printed value.

Legend:
Dipeptidyl peptidase 1 [1] = target: T1, Dipeptidyl peptidase 1 (Rattus norvegicus, UniProt P80067); assay: Inhibition of rat DPP1 using Gly-Arg-AMC as substrate preincubated for 30 mins followed by substrate addition by fluorometric assay
T1 sequence (P80067 whole entry): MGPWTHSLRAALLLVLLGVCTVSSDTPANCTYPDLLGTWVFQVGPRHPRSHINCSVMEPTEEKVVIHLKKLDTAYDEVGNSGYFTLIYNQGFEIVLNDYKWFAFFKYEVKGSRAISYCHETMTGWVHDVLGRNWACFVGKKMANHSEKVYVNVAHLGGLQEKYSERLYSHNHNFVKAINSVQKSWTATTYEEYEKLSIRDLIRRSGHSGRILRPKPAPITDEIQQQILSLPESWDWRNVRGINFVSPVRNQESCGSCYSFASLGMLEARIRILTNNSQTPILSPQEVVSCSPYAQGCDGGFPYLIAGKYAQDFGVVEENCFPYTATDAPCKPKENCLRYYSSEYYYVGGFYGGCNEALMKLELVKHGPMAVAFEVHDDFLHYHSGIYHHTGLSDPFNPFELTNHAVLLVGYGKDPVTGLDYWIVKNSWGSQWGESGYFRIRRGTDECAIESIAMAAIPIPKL

Cathepsin Z = Cathepsin Z (Homo sapiens, UniProt Q9UBR2); assay: Inhibition of human recombinant cathepsin Z
[2] = Half life in Sprague-Dawley rat at 1 mg/kg, iv or 3 mg/kg, po; type: ADME, organism-based; conditions: in vivo
Dipeptidyl peptidase 1 [3] = target: Dipeptidyl peptidase 1 (Homo sapiens, UniProt P53634)
[4] = Clearance in Beagle dog at 1 mg/kg, iv and 2 mg/kg, po; type: ADME, organism-based, Canis lupus familiaris; conditions: in vivo
[5] = Intrinsic clearance in rat hepatocytes at 1 uM after 5 to 120 mins by LC-MS/MS method; type: ADME, cell-based, Hepatocyte
Procedure, shortened: (§1)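 Hepatocyte intrinsic clearance for rat and dog, given in µL/min/10^6 cells.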

Cathepsin S = Cathepsin S (Homo sapiens, UniProt P25774); assay: Inhibition of human recombinant cathepsin S
[6] = target: Voltage-gated inwardly rectifying potassium channel KCNH2 (Homo sapiens, UniProt Q12809)
Cathepsin D = Cathepsin D (Homo sapiens, UniProt P07339); assay: Inhibition of human recombinant cathepsin D
[7] = Propionaldehyde reactivity assessed as half life of the compound at pH 7.4 by LC-UV method; type: physicochemical
[8] = Oral bioavailability in Sprague-Dawley rat at 3 mg/kg; type: ADME, organism-based; conditions: in vivo
[9] = Intrinsic clearance in human liver microsomes at 1 uM after 5 to 40 mins by LC-MS/MS method; type: ADME; conditions: read-out: CLH
physchem [10] = conditions: octanol/water, pH 7.4
[11] = Volume of distribution at steady state in Beagle dog at 1 mg/kg, iv and 2 mg/kg, po; type: ADME, organism-based, Canis lupus familiaris; conditions: in vivo, read-out: Vdss
Dipeptidyl peptidase 1 [12] = target: Dipeptidyl peptidase 1 (Canis lupus familiaris, UniProt O97578); assay: Inhibition of dog DPP1 using Gly-Arg-AMC as substrate preincubated for 30 mins followed by substrate addition by fluorometric assay
Procedure, shortened: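 Recombinant dog DPP1 enzyme, run under the same conditions as the human isolated-enzyme assay in a piperazine-based buffer. Compound and enzyme pre-incubated 30 min at rt. Fluorescent dipeptide substrate Gly-Arg-AMC then added and fluorescence read. pIC50 obtained by curve fitting.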

[13] = Apparent permeability across apical to basolateral side in human Caco2 cells at 10 uM after 2 hrs by LC-MS/MS method; type: ADME, cell-based; conditions: Caco-2
Procedure, shortened: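 Caco-2 bidirectional permeability run as P_app, given in cm/s x 10^-6.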

[14] = Protein binding in dog plasma at 10 uM after 6 hrs by LC-MS/MS method; type: ADME, cell-free, Canis lupus familiaris; conditions: read-out: PPB (converted)
[15] = Protein binding in human plasma at 10 uM after 6 hrs by LC-MS/MS method; type: ADME, cell-free; conditions: read-out: PPB (converted)
Cathepsin G = target: T2, Cathepsin G (Homo sapiens, UniProt P08311); assay: Inhibition of human recombinant cathepsin G
T2 sequence (P08311 whole entry): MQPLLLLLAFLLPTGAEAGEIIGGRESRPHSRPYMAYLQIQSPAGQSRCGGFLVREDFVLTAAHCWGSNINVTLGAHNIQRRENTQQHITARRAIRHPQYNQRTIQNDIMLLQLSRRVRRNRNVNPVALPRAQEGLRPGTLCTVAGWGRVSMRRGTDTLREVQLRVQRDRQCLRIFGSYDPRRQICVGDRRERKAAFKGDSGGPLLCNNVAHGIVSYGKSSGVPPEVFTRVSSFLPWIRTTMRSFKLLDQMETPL

Dipeptidyl peptidase 1 [16] = target: T3, Dipeptidyl peptidase 1 (Mus musculus, UniProt P97821); assay: Inhibition of mouse DPP1 using Gly-Arg-AMC as substrate preincubated for 30 mins followed by substrate addition by fluorometric assay
T3 sequence (P97821 whole entry): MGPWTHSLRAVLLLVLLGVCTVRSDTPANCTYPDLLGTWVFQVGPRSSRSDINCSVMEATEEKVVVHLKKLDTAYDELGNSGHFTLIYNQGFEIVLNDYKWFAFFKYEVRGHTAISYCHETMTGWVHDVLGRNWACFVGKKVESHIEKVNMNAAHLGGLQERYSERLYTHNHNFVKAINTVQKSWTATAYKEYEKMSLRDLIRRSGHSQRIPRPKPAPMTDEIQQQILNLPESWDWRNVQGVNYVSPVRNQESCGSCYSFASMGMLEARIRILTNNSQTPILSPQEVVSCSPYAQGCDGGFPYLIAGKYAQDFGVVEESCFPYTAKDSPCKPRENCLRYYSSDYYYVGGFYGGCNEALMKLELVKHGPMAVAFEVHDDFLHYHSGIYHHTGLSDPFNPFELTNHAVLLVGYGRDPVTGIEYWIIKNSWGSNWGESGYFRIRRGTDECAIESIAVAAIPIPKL
Procedure, shortened: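 Recombinant mouse DPP1 enzyme, tested under the same conditions as the human assay. Fluorometric assay in piperazine-based buffer.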

[17] = Clearance in Han Wistar rat at 1 mg/kg, iv and 3 mg/kg, po; type: ADME, organism-based; conditions: in vivo
Procedure, shortened: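 Han Wistar rat PK with 1 mg/kg iv and 3 mg/kg po doses, both in pH3 buffer. Clearance is given in ml/min/kg, Vss in L/kg and t1/2 in h.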

Rattus norvegicus = assay: In vivo inhibition of DPP1 in po dosed naive rat assessed as inactivation of proteinase 3 in bone marrow cell lysates administered as bid for 8 days; type: functional, organism-based
[18] = Intrinsic clearance in human liver microsomes at 1 uM after 5 to 30 mins by LC-MS/MS method; type: ADME; conditions: read-out: CLH
Procedure, shortened: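 Human liver microsome stability, with intrinsic clearance given in µL/min/mg.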

[19] = Inhibition of rabbit DPP1 expressed in CHO cells using Gly-Arg-AMC as substrate preincubated for 30 mins followed by substrate addition by fluorometric assay; type: cell-based, Oryctolagus cuniculus
[20] = Intrinsic clearance in dog hepatocytes at 1 uM after 5 to 120 mins by LC-MS/MS method; type: ADME, cell-based, Canis lupus familiaris, Hepatocyte; procedure, shortened: as §1
[21] = Apparent permeability across basolateral to apical side in human Caco2 cells at 10 uM after 1 hr by LC-MS method; conditions: Caco-2
physchem [22] = conditions: phosphate buffered saline, pH 7.4

Voltage-gated inwardly rectifying potassium channel KCNH2, sequence (Q12809 whole entry): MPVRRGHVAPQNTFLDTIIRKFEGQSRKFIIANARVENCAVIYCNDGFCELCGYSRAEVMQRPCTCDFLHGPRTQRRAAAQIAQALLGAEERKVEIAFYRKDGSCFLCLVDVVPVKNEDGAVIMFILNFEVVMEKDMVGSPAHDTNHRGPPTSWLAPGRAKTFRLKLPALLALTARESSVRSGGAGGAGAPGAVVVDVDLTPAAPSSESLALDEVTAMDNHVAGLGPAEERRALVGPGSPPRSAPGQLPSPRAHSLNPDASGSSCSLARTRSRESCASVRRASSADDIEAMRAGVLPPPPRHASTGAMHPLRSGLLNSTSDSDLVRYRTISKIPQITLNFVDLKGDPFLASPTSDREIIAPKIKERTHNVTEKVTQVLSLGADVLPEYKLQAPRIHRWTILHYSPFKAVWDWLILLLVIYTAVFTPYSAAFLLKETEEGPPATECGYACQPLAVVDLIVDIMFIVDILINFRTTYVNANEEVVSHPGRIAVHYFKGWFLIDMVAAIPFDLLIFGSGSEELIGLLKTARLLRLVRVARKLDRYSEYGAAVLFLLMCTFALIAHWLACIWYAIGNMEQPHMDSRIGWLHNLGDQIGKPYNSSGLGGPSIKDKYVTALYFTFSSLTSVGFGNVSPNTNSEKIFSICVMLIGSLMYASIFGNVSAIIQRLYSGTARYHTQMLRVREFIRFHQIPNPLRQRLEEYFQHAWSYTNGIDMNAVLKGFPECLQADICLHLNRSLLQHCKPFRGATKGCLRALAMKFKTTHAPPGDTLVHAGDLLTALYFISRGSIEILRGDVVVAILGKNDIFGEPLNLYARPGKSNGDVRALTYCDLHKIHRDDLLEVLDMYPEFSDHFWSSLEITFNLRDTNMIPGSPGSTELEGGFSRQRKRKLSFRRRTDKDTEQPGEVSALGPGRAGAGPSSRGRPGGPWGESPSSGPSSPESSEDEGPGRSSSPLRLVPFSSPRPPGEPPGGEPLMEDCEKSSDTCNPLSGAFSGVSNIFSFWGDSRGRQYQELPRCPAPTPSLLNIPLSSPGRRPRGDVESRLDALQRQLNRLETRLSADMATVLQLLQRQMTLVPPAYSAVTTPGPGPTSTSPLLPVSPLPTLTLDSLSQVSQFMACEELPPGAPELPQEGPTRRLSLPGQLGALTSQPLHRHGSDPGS
Cathepsin S, sequence (P25774 whole entry): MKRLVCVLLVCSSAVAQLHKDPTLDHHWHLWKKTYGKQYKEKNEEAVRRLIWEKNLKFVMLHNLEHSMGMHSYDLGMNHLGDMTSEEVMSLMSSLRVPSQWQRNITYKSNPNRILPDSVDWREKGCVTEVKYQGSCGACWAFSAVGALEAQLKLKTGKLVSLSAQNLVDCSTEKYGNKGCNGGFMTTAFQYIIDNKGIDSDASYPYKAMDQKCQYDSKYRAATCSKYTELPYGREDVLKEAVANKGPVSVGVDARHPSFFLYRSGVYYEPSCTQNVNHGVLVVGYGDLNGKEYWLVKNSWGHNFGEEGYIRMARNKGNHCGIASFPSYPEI
Cathepsin Z, sequence (Q9UBR2 whole entry): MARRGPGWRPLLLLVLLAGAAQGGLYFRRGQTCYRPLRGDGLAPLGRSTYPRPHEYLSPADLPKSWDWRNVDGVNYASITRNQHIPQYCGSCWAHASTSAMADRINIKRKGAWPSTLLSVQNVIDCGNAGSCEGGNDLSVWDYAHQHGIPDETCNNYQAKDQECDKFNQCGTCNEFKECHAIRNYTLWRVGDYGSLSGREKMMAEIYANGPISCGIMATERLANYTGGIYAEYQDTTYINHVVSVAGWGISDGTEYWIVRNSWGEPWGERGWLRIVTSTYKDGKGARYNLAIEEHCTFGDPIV
Dipeptidyl peptidase 1 (Canis lupus familiaris, UniProt O97578), sequence (O97578 1-109 limits assumed): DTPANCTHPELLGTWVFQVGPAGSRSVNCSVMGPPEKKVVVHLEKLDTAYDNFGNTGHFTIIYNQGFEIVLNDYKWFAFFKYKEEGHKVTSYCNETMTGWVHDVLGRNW
Dipeptidyl peptidase 1 (Canis lupus familiaris, UniProt O97578), sequence (O97578 200-366 limits assumed): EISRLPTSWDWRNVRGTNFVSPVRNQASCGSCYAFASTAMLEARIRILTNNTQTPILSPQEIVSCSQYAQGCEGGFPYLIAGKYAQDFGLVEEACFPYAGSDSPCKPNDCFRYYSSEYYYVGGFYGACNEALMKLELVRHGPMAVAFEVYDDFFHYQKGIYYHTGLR
Dipeptidyl peptidase 1 (Canis lupus familiaris, UniProt O97578), sequence (O97578 367-435 limits assumed): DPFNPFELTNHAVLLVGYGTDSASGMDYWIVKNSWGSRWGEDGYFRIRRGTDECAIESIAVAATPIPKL
Dipeptidyl peptidase 1 (Homo sapiens, UniProt P53634), sequence (P53634 25-134 limits assumed): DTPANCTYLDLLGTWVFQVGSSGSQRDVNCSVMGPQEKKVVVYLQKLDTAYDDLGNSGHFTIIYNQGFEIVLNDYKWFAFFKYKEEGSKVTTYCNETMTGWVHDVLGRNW
Dipeptidyl peptidase 1 (Homo sapiens, UniProt P53634), sequence (P53634 231-394 limits assumed): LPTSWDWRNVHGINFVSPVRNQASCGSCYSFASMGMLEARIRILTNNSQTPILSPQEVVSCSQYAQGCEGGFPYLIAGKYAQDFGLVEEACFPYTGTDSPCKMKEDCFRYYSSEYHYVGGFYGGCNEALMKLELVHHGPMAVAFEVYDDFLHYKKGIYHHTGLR
Dipeptidyl peptidase 1 (Homo sapiens, UniProt P53634), sequence (P53634 395-463 limits assumed): as the sequence (O97578 367-435 limits assumed) above, with S37T, R38G, D42N counted along it
Cathepsin D, sequence (P07339 65-162 limits assumed): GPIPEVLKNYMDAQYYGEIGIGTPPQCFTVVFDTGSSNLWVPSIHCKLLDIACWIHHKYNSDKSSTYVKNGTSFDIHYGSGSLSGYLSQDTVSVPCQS
Cathepsin D, sequence (P07339 169-412 limits assumed): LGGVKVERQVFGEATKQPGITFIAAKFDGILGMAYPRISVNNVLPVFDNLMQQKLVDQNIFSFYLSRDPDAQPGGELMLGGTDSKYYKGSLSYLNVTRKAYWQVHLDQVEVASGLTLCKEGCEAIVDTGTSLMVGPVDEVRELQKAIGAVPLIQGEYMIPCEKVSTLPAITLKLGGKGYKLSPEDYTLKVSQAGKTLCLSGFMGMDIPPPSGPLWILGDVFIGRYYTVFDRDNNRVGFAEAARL

Compound: Cn1c(=O)oc2ccc(-c3ccc(C[C@@H](C#N)NC(=O)[C@@H]4CNCCCO4)cc3)cc21 [BRENSOCATIB]
- IC50 (Dipeptidyl peptidase 1 [1]): 0.02 µM
- IC50 (Cathepsin Z): > 20 µM
- half-life [2]: 7 h
- T1/2 (Dipeptidyl peptidase 1 [3]): 3 min
- clearance [4]: 8 mL/min/kg
- CLH [5]: 1.9 µL/min/1e6 cells
- IC50 (Cathepsin S): > 20 µM
- IC50 [6]: > 33 µM
- IC50 (Cathepsin D): > 20 µM
- half-life [7]: > 50 h
- bioavailability [8]: 30%
- microsomal CLint at 1 µM [9]: < 14 µL/min/mg
- logD at 10 µM (physchem [10]): 0.8
- Vd [11]: 11 L/kg
- IC50 (Dipeptidyl peptidase 1 [12]): 0.0158 µM
- Papp A→B at 2 h, 10 µM [13]: 4 ×10⁻⁶ cm/s
- fraction unbound at 6 h, 10 µM [14]: 0.3
- fraction unbound at 6 h, 10 µM [15]: 0.13
- IC50 (Cathepsin G): > 20 µM
- IC50 (Dipeptidyl peptidase 1 [16]): 0.0251 µM
- clearance [17]: 7 mL/min/kg
- inhibition (Rattus norvegicus): Dose-dependent effect
- microsomal CLint at 1 µM [18]: < 3 µL/min/mg
- pIC50 [19]: 7.8
- CLH [20]: < 1 µL/min/1e6 cells
- Papp B→A at 1 h, 10 µM [21]: 58 ×10⁻⁶ cm/s
- solubility kinetic at 2 h (physchem [22]): 180 µM (≈ 75.7 µg/mL)
